Laboratory results taken from ChEMBL document CHEMBL5046217, “Discovery of New Imidazo[2,1-b]thiazole Derivatives as Potent Pan-RAF Inhibitors with Promising In Vitro and In Vivo Anti-melanoma Activity” (J Med Chem, 2021).

Legend:
[1] = target: Serine/threonine-protein kinase/endoribonuclease IRE1 (Homo sapiens, UniProt O75460); assay: Inhibition of ERN1 (unknown origin) incubated for 1 hr by qPCR analysis
In short: (§1)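 Competition binding assay. Kinases were either T7-phage-tagged (grown in an E. coli BL21-derived host) or expressed in HEK-293 cells and DNA-tagged. […] Bound kinase was eluted with non-biotinylated ligand and quantified by qPCR.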

[2] = target: T1, Receptor-type tyrosine-protein kinase FLT3 (Homo sapiens, UniProt P36888); assay: Inhibition of FLT3 (unknown origin) incubated for 1 hr by qPCR analysis; in short: as §1
T1 sequence (P36888 whole entry): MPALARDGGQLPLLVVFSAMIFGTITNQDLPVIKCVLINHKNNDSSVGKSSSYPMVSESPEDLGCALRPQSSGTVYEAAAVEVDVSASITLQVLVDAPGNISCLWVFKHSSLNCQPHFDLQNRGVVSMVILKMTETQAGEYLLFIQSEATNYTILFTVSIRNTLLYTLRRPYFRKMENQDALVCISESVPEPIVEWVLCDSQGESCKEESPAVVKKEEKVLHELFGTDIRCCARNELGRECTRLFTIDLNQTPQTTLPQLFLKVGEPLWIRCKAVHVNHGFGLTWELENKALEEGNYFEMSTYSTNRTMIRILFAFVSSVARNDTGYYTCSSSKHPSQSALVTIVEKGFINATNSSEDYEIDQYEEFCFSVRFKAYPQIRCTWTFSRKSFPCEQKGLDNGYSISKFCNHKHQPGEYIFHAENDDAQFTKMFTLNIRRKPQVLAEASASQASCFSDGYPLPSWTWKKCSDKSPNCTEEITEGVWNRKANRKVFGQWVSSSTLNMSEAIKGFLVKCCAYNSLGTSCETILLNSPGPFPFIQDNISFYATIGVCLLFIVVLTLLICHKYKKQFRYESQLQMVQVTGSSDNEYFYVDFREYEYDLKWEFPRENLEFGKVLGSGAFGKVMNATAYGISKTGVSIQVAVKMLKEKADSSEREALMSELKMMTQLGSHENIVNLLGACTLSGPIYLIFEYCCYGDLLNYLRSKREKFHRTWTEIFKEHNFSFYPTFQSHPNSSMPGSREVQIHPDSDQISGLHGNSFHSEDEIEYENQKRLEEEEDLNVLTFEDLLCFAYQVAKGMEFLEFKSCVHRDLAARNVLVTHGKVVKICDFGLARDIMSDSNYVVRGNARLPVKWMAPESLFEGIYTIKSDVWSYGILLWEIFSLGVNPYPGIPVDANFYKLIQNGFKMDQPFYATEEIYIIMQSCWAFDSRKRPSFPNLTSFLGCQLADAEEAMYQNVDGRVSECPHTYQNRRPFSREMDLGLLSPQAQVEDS

[3] = target: Mitogen-activated protein kinase 11 (Homo sapiens, UniProt Q15759); assay: Inhibition of MAPK11 (unknown origin) incubated for 1 hr by qPCR analysis; in short: as §1
[4] = tested on: Panel ovarian (Carcinoma cell lines); assay: Antiproliferative activity against human Panel ovarian (Carcinoma cell lines) assessed as cell growth inhibition measured after 48 hrs by SRB assay
[5] = tested on: Panel breast (Carcinoma cell lines); assay: Antiproliferative activity against human Panel breast (Carcinoma cell lines) assessed as cell growth inhibition measured after 48 hrs by SRB assay
[6] = tested on: Malme-3M; assay: Antiproliferative activity against human Malme-3M cells assessed as cell growth inhibition measured after 48 hrs by SRB assay
[7] = tested on: MDA-MB-435; assay: Antiproliferative activity against human MDA-MB-435 cells assessed as cell growth inhibition measured after 48 hrs by SRB assay; conditions: MDA-MB-435, 48 h
[8] = tested on: SK-MEL-2; assay: Antiproliferative activity against human SK-MEL-2 cells assessed as cell growth inhibition measured after 48 hrs by SRB assay; conditions: SK-MEL-2, 48 h
[9] = tested on: LOX IMVI; assay: Antiproliferative activity against human LOX IMVI cells assessed as total growth inhibition measured after 48 hrs by SRB assay
[10] = tested on: Malme-3M; assay: Antiproliferative activity against human Malme-3M cells assessed as total growth inhibition measured after 48 hrs by SRB assay
[11] = tested on: SK-MEL-5; assay: Antiproliferative activity against human SK-MEL-5 cells assessed as total growth inhibition measured after 48 hrs by SRB assay; conditions: SK-MEL-5, 48 h
[12] = Cytotoxicity against human L132 cells assessed as cell growth inhibition incubated for 48 hrs by MTT assay; assay type: toxicity, cell-based
[13] = tested on: Panel CNS (Carcinoma cell lines); assay: cells; conditions: Homo sapiens, 48 h, read-out: INH
[14] = tested on: Panel ovarian (Carcinoma cell lines); assay: cells; conditions: Homo sapiens, 48 h, read-out: INH

Chain of Serine/threonine-protein kinase/endoribonuclease IRE1 (O75460 whole entry): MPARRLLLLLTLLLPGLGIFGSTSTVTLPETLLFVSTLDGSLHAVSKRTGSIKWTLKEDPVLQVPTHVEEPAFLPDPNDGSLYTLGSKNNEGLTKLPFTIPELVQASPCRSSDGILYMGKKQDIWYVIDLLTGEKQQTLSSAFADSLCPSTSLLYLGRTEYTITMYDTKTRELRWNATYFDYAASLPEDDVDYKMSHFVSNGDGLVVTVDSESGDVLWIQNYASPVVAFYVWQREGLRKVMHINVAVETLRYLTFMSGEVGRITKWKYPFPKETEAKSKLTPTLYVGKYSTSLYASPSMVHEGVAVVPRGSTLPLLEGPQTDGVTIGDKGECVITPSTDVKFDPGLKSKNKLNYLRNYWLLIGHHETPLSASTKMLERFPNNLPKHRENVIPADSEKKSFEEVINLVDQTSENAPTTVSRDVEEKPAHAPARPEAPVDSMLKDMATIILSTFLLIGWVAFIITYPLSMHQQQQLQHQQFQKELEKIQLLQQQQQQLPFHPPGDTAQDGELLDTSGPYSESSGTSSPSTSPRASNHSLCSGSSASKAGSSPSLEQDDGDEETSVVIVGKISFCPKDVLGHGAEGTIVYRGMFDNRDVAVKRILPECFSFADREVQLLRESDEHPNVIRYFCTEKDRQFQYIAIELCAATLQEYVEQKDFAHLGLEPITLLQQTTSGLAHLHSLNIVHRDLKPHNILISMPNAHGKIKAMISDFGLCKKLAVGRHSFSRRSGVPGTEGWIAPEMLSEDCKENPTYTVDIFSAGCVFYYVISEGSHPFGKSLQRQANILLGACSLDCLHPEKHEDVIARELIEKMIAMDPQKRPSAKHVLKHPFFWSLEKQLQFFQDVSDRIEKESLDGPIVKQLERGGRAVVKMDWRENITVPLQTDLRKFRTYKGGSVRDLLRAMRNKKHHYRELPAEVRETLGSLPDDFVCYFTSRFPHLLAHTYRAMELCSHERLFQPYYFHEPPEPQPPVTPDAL
Chain of Mitogen-activated protein kinase 11 (Q15759 whole entry): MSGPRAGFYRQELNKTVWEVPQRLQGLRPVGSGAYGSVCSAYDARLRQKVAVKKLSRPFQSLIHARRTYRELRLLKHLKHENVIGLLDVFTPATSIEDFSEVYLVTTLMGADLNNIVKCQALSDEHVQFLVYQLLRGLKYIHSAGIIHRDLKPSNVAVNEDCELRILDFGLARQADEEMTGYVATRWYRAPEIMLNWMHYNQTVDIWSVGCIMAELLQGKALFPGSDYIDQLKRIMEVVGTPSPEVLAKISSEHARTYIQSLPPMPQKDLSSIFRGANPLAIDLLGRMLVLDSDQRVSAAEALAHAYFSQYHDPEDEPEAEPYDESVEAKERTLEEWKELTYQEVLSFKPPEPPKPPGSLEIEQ

**Q.** For O=S(=O)(NCCCNc1nccc(-c2c(-c3cccc(O)c3)nc3sccn23)n1)c1cccc(F)c1, which IC50 [1] is on record?
**A.** Its IC50 is 10.2 µM.

**Q.** And the IC50 [2]?
**A.** The IC50 was 1.48 µM.

**Q.** What about the IC50 [3] of the same compound?
**A.** The IC50 was 0.98 µM.

**Q.** What about the IC50 [4] of the same compound?
**A.** The IC50 was 2.97 µM.

**Q.** What about the IC50 [5] of the same compound?
**A.** Its IC50 is 2.41 µM.

**Q.** What about the IC50 [6] of the same compound?
**A.** Its IC50 is 2.6 µM.

**Q.** What about the IC50 [7] of the same compound?
**A.** The IC50 was 2 µM.

**Q.** And the IC50 [8]?
**A.** Its IC50 is 2.32 µM.

**Q.** And the TGI [9]?
**A.** The TGI was 5.82 µM.

**Q.** And the TGI [10]?
**A.** The TGI was 7.86 µM.

**Q.** And the TGI [11]?
**A.** The TGI was 2.28 µM.

**Q.** What about the IC50 at 48 h [12] of the same compound?
**A.** Its IC50 at 48 h is 56.3 µM.

**Q.** And the inhibition at 10 µM [13]?
**A.** Its inhibition at 10 µM is 83.1%.

**Q.** And the inhibition at 10 µM [14]?
**A.** The inhibition at 10 µM was 75%.
